According to ChEMBL document CHEMBL1147931, “3-(3,4,5-Trimethoxyphenyl)-1-oxo-2-propene: a novel pharmacophore displaying potent multidrug resistance reversal and selective cytotoxicity” (Bioorg Med Chem, 2007):
Active and inactive are the calls of the source. No cut-off for these calls is given here.

Columns and labels:
HSC-2 [1] = assay: Cytotoxicity against HSC2 cells; type: functional; conditions: Homo sapiens
Method in brief: (§1)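 Adherent cells pre-cultured 24 h in DMEM with 10% […] FBS, humidified 5% CO2, then exposed to a range of compound concentrations. Cells washed once with PBS, incubated 4 h in fresh medium with MTT, lysed in DMSO, viable cells read at 540 nm. CC50 from dose-response curves, average of two independent determinations.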

[2] = Cytotoxicity against HGF cells; type: cell-based; conditions: human; method in brief: as §1
[3] = Cytotoxicity against HPLF cells; type: cell-based; conditions: human; method in brief: as §1
HL-60 [4] = assay: Cytotoxicity against human HL60 cells; type: functional
Method in brief: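 HL-60 cells grown in RPMI1640 plus 10% FBS in humidified 5% CO2, exposed to a range of compound concentrations. Viable cells counted by trypan blue exclusion. CC50 from dose-response curves, average of two independent determinations.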

HSC-4 = assay: Cytotoxicity against HSC4 cells; type: functional; conditions: Homo sapiens; method in brief: as §1
[5] = Cytotoxicity against HPC cells; type: cell-based; conditions: human; method in brief: as §1
HSC-3 = assay: Cytotoxicity against HSC3 cells; type: functional; conditions: Homo sapiens; method in brief: as §1
HSC-2 [6] = assay: Effect on apoptosis in HSC2 cells assessed as increase in caspase 3 activation at 32 uM after 4 hrs; type: functional, cell-based; conditions: Homo sapiens
Method in brief: (§2)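 HSC-2 cells (2×10^6) grown in DMEM with 10% FBS in humidified 5% CO2, incubated 4 h with 4, 8, 16 or 32 µM compound; actinomycin D 1 µg/mL as positive control. Lysate (200 µg protein) incubated 2 h at 37 °C with DEVD-pNA (caspase-3), IETD-pNA (caspase-8) or LEHD-pNA (caspase-9); released pNA read at 405 nm. Mean of 2–3 experiments.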

HSC-2 [7] = assay: Effect on apoptosis in HSC2 cells assessed as increase in caspase 8 activation at 32 uM after 4 hrs; type: functional, cell-based; conditions: Homo sapiens; method in brief: as §2
HL-60 [8] = assay: Effect on apoptosis in human HL60 cells assessed as increase in caspase 3 activation at 4 uM after 4 hrs; type: functional, cell-based
HSC-2 [9] = assay: Effect on apoptosis in HSC2 cells assessed as increase in caspase 9 activation at 32 uM after 4 hrs; type: functional, cell-based; conditions: Homo sapiens; method in brief: as §2
HL-60 [10] = assay: Effect on apoptosis in human HL60 cells assessed as increase in caspase 9 activation above 8 uM after 4 hrs; type: functional, cell-based
HL-60 [11] = assay: Effect on apoptosis in human HL60 cells assessed as increase in caspase 3 activation above 8 uM after 4 hrs; type: functional, cell-based
HSC-2 [12] = assay: Effect on apoptosis in HSC2 cells assessed as increase in caspase 3 activation at 8 uM after 4 hrs; type: functional, cell-based; conditions: Homo sapiens; method in brief: as §2
HL-60 [13] = assay: Effect on apoptosis in human HL60 cells assessed as increase in caspase 8 activation above 8 uM after 4 hrs; type: functional, cell-based

Row | Structure (SMILES) | CC50 (HSC-2 [1]) | CC50 [2] | CC50 [3] | CC50 (HL-60 [4]) | CC50 (HSC-4) | CC50 [5] | CC50 (HSC-3) | Activity (HSC-2 [6]) | Activity (HSC-2 [7]) | Activity (HL-60 [8]) | Activity (HSC-2 [9]) | Activity (HL-60 [10]) | Activity (HL-60 [11]) | Activity (HSC-2 [12]) | Activity (HL-60 [13])
1 | N[C@@H](Cc1ccc(N(CCCl)CCCl)cc1)C(=O)O [MELPHALAN] | 35 µM | > 200 µM | > 200 µM | 6 µM | 81 µM | > 200 µM | 115 µM | – | – | – | – | – | – | – | –
2 | COc1cc(/C=C2\CCCC/C(=C\c3cc(OC)c(OC)c(OC)c3)C2=O)cc(OC)c1OC | 113 µM | 229 µM | 250 µM | 46 µM | 67 µM | 276 µM | 132 µM | – | – | – | – | – | – | – | –
3 | COc1cc(/C=C2\CCC/C(=C\c3ccc([N+](=O)[O-])cc3)C2=O)cc(OC)c1OC | – | – | – | – | 1.5 µM | – | – | Active | Active | Active | inactive | – | – | – | –
4 | COc1cc(/C=C/C(C)=O)cc(OC)c1OC | 55 µM | 159 µM | 263 µM | 47 µM | 41 µM | 188 µM | 72 µM | – | – | – | – | – | – | – | –
5 | COc1cc(/C=C2\CCCCCC2=O)cc(OC)c1OC | 214 µM | 262 µM | 291 µM | 31 µM | 269 µM | 277 µM | 200 µM | – | – | – | – | – | – | – | –
6 | COc1cc(/C=C/C(=O)/C=C/c2ccc([N+](=O)[O-])cc2)cc(OC)c1OC | < 3.1 µM | 16 µM | 106 µM | 6.4 µM | 3.8 µM | 94 µM | 5.7 µM | – | – | – | Active | Active | Active | Active | Active
7 | COc1cc(/C=C2\CCC/C(=C\c3cc(OC)c(OC)c(OC)c3)C2=O)cc(OC)c1OC | 34 µM | 335 µM | 388 µM | 46 µM | 36 µM | 285 µM | 62 µM | – | – | – | – | – | – | – | –
8 | COc1ccc(/C=C/C(=O)/C=C/c2ccc([N+](=O)[O-])cc2)cc1 | 6.3 µM | 81 µM | 193 µM | 25 µM | 12 µM | 141 µM | 16 µM | – | – | – | – | – | – | – | –
9 | COc1cc(/C=C2\CC/C(=C\c3cc(OC)c(OC)c(OC)c3)C2=O)cc(OC)c1OC | 19 µM | 240 µM | 281 µM | 21 µM | 58 µM | 247 µM | 89 µM | – | – | – | – | – | – | – | –
10 | COc1cc(/C=C2\CCCC/C(=C\c3ccc([N+](=O)[O-])cc3)C2=O)cc(OC)c1OC | 116 µM | 256 µM | 370 µM | 266 µM | 100 µM | 198 µM | 279 µM | – | – | – | – | – | – | – | –
11 | COc1ccc(/C=C2\CCC/C(=C\c3ccc([N+](=O)[O-])cc3)C2=O)cc1 | – | – | – | – | > 400 µM | – | – | – | – | – | – | – | – | – | –
